Here are results for two compounds from ChEMBL document CHEMBL3734687, “Mechanism of action of antiepileptic ceramide from Red Sea soft coral Sarcophyton auritum” (2015).

Activity calls are given as the source filed them. No cut-off for these calls is given here.

The species named for experiment [1] is Mus musculus. Nature of the experiment: Anticonvulsant activity in mouse assessed as time to death post pentylenetetrazole challenge measured for 20 mins. Format: functional. The gist of the method:
(§1)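 Mice given an acute pentylenetetrazole challenge (70 mg/kg, i.p.). Time to death recorded over a 20 min observation. Some groups were pretreated with bicuculline (0.1 mg/kg, i.p.) or ondansetron (1 mg/kg, i.p.) before the test agent. n = 6 per group. One-way ANOVA with Bonferroni post-test, P<0.05.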

Experiment [2] concerns Mus musculus. Nature of the experiment: Anxiolytic activity in mouse assessed as increase in time spent in the light area at 1 mg/kg, ip measured for 3 mins by dark-light transition test. Format: functional, organism-based. The gist of the method:
(§2)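 Dark-light transition box in mice, 3 min session. Cumulative time spent in the light area was recorded. Diazepam reference at 1 mg/kg i.p. Antagonist arms were pretreated with bicuculline (0.1 mg/kg, i.p.) or ondansetron (1 mg/kg, i.p.) before the test agent. n = 6. One-way ANOVA with Bonferroni comparisons, P<0.05.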

For experiment [3], the system named is Mus musculus. Nature of the experiment: Anxiolytic activity in mouse assessed as increase in time spent in the open arm at 1 mg/kg measured for 3 mins by elevated plus maze test relative to vehicle treated control. Format: functional, organism-based. The gist of the method:
(§3)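 Elevated plus maze in mice, 3 min screen. Read-out is percent of time spent in the open arms versus vehicle-treated mice. Diazepam reference at 1 mg/kg. Pretreatment with bicuculline (0.1 mg/kg, i.p.) or ondansetron (1 mg/kg, i.p.) preceded the test agent. n = 6/group. One-way ANOVA followed by Bonferroni, P<0.05.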

The test system of experiment [4] is Mus musculus. Nature of the experiment: Anxiolytic activity in mouse assessed as increase in time spent in the open arm pretreated with 1 mg/kg, ip 5-HT3 receptor blocker ondansetron followed by compound administration measured for 3 mins by elevated plus maze test. Format: functional, organism-based. Put shortly:
as §3

In experiment [5] the test system is Mus musculus. Nature of the experiment: Anticonvulsant activity in mouse model of PTZ-induced seizures assessed as prolongation of death time post pentylenetetrazole challenge pretreated with 0.1 mg/kg, ip GABA-A blocker bicuculline followed by compound administration measured for 20 mins. Format: functional, organism-based. The gist of the method: as §1
Experiment [6] is filed under the species Mus musculus. Nature of the experiment: Anxiolytic activity in mouse assessed as increase in time spent in the open arm measured for 3 mins by elevated plus maze test relative to vehicle treated control. Format: functional, organism-based. The gist of the method: as §3
Experiment [7] has as its system Mus musculus. Nature of the experiment: Anxiolytic activity in mouse assessed as increase in time spent in the light area pretreated with 1 mg/kg, ip 5-HT3 receptor blocker ondansetron followed by compound administration measured for 3 mins by dark-light transition test. Format: functional, organism-based. Put shortly:
as §2

The subject of experiment [8] is Mus musculus. Nature of the experiment: Anxiolytic activity in mouse assessed as increase in time spent in the open arm pretreated with 0.1 mg/kg, ip GABA-A blocker bicuculline followed by compound administration measured for 3 mins by elevated plus maze test. Format: functional, organism-based. Put shortly:
as §3

For experiment [9], the system named is Mus musculus. Nature of the experiment: Anxiolytic activity in mouse assessed as increase in time spent in the light area pretreated with 0.1 mg/kg, ip GABA-A blocker bicuculline followed by compound administration measured for 3 mins by dark-light transition test. Format: functional, organism-based. The gist of the method:
as §2

The species entered for experiment [10] is Mus musculus. Nature of the experiment: Anxiolytic activity in mouse assessed as increase in time spent in the light area measured for 3 mins by dark-light transition test. Format: functional, organism-based. The gist of the method:
as §2

In experiment [11] the test system is Mus musculus. Nature of the experiment: Anticonvulsant activity in mouse model of PTZ-induced seizures assessed as prolongation of death time post pentylenetetrazole challenge pretreated with 1 mg/kg, ip 5-HT3 receptor blocker ondansetron followed by compound administration measured for 20 mins. Format: functional, organism-based. Put shortly:
as §1

With `CN1C(=O)CN=C(c2ccccc2)c2cc(Cl)ccc21` [DIAZEPAM], in [1], the Time was 536 s. Further, the outcome in experiment [2] and in [3] was Active.
Consider `CCCCCCCCCCCCCC/C=C/C=C/[C@@H](O)[C@H](CO)NC(=O)CCCCCCCCCCCC`, for which the outcome in experiment [4], in [6], in experiment [7], in experiment [10] and in experiment [11] was Active. Also, in experiment [1], the Time is listed as 911 s. Moreover, the outcome in experiment [5], in experiment [8] and in experiment [9] was inactive.
